Experimental data reported in ChEMBL document CHEMBL1131523 (J Med Chem, 1998).
Peptide text beside a SMILES is read from it.

Experiments:
[1] = Pharmacokinetic parameter :drug bound to plasma was reported; assay type: ADME, cell-free
[2] = Pharmacokinetic parameter :volume apparent of distribution was reported; assay type: ADME, organism-based; details: in vivo
[3] = Pharmacokinetic parameter :half life in humans was reported; assay type: ADME, organism-based; details: human, in vivo; read-out: T1/2 beta (converted)
[4] = compound was evaluated for rate constant of transfer (log K1) at pH 7.4; assay type: ADME
How it was run: (§1)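 Transfer rate constants were measured in a triphasic water/octanol/water system (Kochi's flask). Compound in 40 mL of 0.06 mol L-1 phosphate buffer sat in compartment A, and 40 mL of the same buffer at the same pH sat in compartment B. 80 mL octanol was layered over both compartments.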

[5] = (§2) Partition coefficient (logD3.0); assay type: physicochemical; details: octanol/water, pH 3
[6] = compound was evaluated for reverse occurs for the rate constant(log K-1) at pH 7.4; assay type: ADME; details: buffer; how it was run: as §1
[7] = compound was evaluated for saturable association constant (nKa) of isolated serum protein LDL
[8] = compound was evaluated for saturable association constant (nKa) of isolated serum protein VLDL
[9] = (§3) Partition coefficient (logD7.4); assay type: physicochemical; details: octanol/water, pH 7.4
[10] = Lipophilicity parameter log Poct N; details: octanol/water
[11] = Lipophilicity parameter log Pdod N; assay type: physicochemical; details: dodecane/water
[12] = Partition coefficient between dodecane and water (logDdod7.4); assay type: physicochemical; details: pH 7.4
[13] = compound was evaluated for rate constant of transfer (log K1) at pH 4.6; assay type: ADME; how it was run: as §1
[14] = Partition coefficient (logD4.6); assay type: physicochemical; details: octanol/water, pH 4.6
How it was run: (§4)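 log D measured in n-octanol/aqueous phosphate buffer (0.02 mol L-1) by centrifugal partition chromatography in a multilayer coil separator–extractor at room temperature. UV detection was at the pH-dependent λmax. log D was computed from solute and solvent-front retention times, flow rate and column capacity. t0 came from K2Cr2O7 (pH > 4.5), CoCl2 (acidic pH) or biphenyl.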

[15] = compound was evaluated for reverse occurs for the rate constant(log K-1) at pH 4.6; assay type: ADME; details: buffer; how it was run: as §1
[16] = compound was evaluated for reverse occurs for the rate constant(log K-1) at pH 8.8; assay type: ADME; details: buffer; how it was run: as §1
[17] = compound was evaluated for rate constant of transfer (log K1) at pH 8.8; assay type: ADME; how it was run: as §1
[18] = compound was evaluated for rate constant of transfer (log K1) at pH 1.0; assay type: ADME; how it was run: as §1
[19] = compound was evaluated for reverse occurs for the rate constant(log K-1) at pH 3.0; assay type: ADME; details: buffer; how it was run: as §1
[20] = Partition coefficient (logD1.0); assay type: physicochemical; details: octanol/water, pH 1; how it was run: as §4
[21] = compound was evaluated for rate constant of transfer (log K1) at pH 3.0; assay type: ADME; how it was run: as §1
[22] = compound was evaluated for reverse occurs for the rate constant(log K-1) at pH 1.0; assay type: ADME; details: buffer; how it was run: as §1
[23] = compound were evaluated for rate constant of transfer (log K1) at pH 7.4; assay type: ADME; how it was run: as §1
[24] = as §3; assay type: physicochemical; details: octanol/water, pH 7.4; how it was run: as §4; remark: listed apart in the source
[25] = as §2; details: octanol/water, pH 3
[26] = Partition coefficient (logD1.5); details: octanol/water, pH 1.5
[27] = Partition coefficient (logD9.4); details: octanol/water, pH 9.4
[28] = Partition coefficient (logD6.8); details: octanol/water, pH 6.8

B [1]	Vd [2]	Log K1 [4]	logD ([5]; read-out: logD)	Log K-1 [6]	Structure (SMILES)	other results
98%					CN(C)CCOC(c1ccccc1)c1ccccc1 [DIPHENHYDRAMINE]	
96%	48 L/kg				COc1ccc(CCN2CCC(Nc3nc4ccccc4n3Cc3ccc(F)cc3)CC2)cc1 [ASTEMIZOLE]	half-life [3]: 26 h
					O=C(O)COCCN1CCN(C(c2ccccc2)c2ccc(Cl)cc2)CC1 (stereo unspecified) [CETIRIZINE]	nKa [7]: 2.21 M/M; nKa [8]: 289 M/M
65%					CC(C)(C(=O)O)c1ccc(C(O)CCCN2CCC(C(O)(c3ccccc3)c3ccccc3)CC2)cc1 (stereo unspecified) [FEXOFENADINE]	
98%	2.9 L/kg				CC(C)(C)c1ccc(C(O)CCCN2CCC(C(O)(c3ccccc3)c3ccccc3)CC2)cc1 (stereo unspecified) [TERFENADINE]	half-life [3]: 23 h
		-2.55		-1.77	CC(C)C[C@H](N)C(=O)N[C@@H](Cc1ccccc1)C(=O)O (H-Leu-Phe-OH)	
72%	10 L/kg				CN(C)CCC(c1ccc(Br)cc1)c1ccccn1 (stereo unspecified) [BROMPHENIRAMINE]	half-life [3]: 24.9 h
			1.03		CC(CCc1ccccc1)NCC(O)c1ccc(O)c(C(N)=O)c1 (stereo unspecified) [LABETALOL]	Log K1 [13]: -2.07; logD [14]: -0.8; Log K-1 [15]: -1.58; Log K-1 [16]: -2.22; Log K1 [17]: -0.89
		-1.22	0.14	-1.73	CN(C(=O)C1=C(O)c2ccccc2S(=O)(=O)N1C)c1ccccn1	Log K1 [18]: -1.51; Log K-1 [19]: -1.63; logD [20]: -0.12; Log K1 [21]: -1.19; logD [5]: 0.14; Log K-1 [22]: -1.69
		-1.94	-0.52	-1.74	N[C@@H](Cc1c[nH]c2ccccc12)C(=O)N[C@@H](Cc1ccccc1)C(=O)O (H-Trp-Phe-OH)	
90%	8.7 L/kg				Cc1ccc(/C(=C\CN2CCCC2)c2ccccn2)cc1 [TRIPROLIDINE]	half-life [3]: 30 h
		-2.73	-1.38	-1.72	N[C@@H](Cc1c[nH]c2ccccc12)C(=O)N[C@@H](Cc1ccc(O)cc1)C(=O)O (H-Trp-Tyr-OH)	
			-1.02	-1.57	N[C@@H](Cc1ccccc1)C(=O)N[C@@H](Cc1ccccc1)C(=O)O (H-Phe-Phe-OH)	Log K1 [23]: -2.29
97%					CCOC(=O)N1CCC(=C2c3ccc(Cl)cc3CCc3cccnc32)CC1 [LORATADINE]	
			0.07		COC1=C(C(=O)Nc2ccccn2)N(C)S(=O)(=O)c2ccccc21	Log K1 [18]: -1.32; Log K-1 [22]: -1.69
98%	2.4 L/kg				CC(C)(C(=O)O)c1ccc(C(=O)CCCN2CCC(OC(c3ccccc3)c3ccccc3)CC2)cc1 [CAREBASTINE]	half-life [3]: 16 h
		-1.53	1.43	-1.75	CN1C(C(=O)Nc2ccccn2)=C(O)c2ccccc2S1(=O)=O [PIROXICAM]	Log K1 [18]: -1; Log K-1 [19]: -2.42; logD [20]: 0.63; Log K1 [21]: -0.69; Log K-1 [22]: -1.93; logD [24]: -0.08
72%	5.9 L/kg				CN(C)CCC(c1ccc(Cl)cc1)c1ccccn1 (stereo unspecified) [CHLORPHENIRAMINE]	
			0.86		Cc1ccc(/C(=C\CN2CCCC2)c2cccc(/C=C/C(=O)O)n2)cc1 [ACRIVASTINE]	logD [25]: -0.48; logD [26]: -0.93; logD [27]: 0.24; logD [28]: -0.03

Structure (SMILES)	B [1]	Vd [2]	Log K1 [4]	logD ([5]; read-out: logD)	Log K-1 [6]	other results
CN1CCCC(n2nc(Cc3ccc(Cl)cc3)c3ccccc3c2=O)CC1 (stereo unspecified) [AZELASTINE]		14.5 L/kg				half-life [3]: 25 h
CNCc1ccccc1 [N-BENZYLMETHYLAMINE]			-0.78	0.86	-1.94	
OCCOCCN1CCN(C(c2ccccc2)c2ccc(Cl)cc2)CC1 (stereo unspecified) [HYDROXYZINE]		30.5 L/kg				logD [9]: 3.1; half-life [3]: 20 h; logP [10]: 3.5; Log Pdod N [11]: 1.25; logD [12]: 0.9
c1ccncc1 [PYRIDINE]			-0.83		-1.7	
Oc1ccccc1 [PHENOL]			-0.68	1.54	-2.5	
